Among the data in ChEMBL document CHEMBL1128319, “Cyclosporin analogs modified in the 3,7,8-positions: substituent effects on peptidylprolyl isomerase inhibition and immunosuppressive activity are nonadditive” (J Med Chem, 1995) are IC50 values, retold here.

The species named for one experiment is Mus musculus. Description: The compound was tested in vitro for inhibition of proliferation in BDF1 mouse spleen cells stimulated with concanavalin A (ConA). It counts as functional. The method, boiled down: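 BDF1 mouse spleen cells, 5 × 10⁶/mL in RPMI-10, given compound dilutions and Con A 5 μg/mL. Cultured 72 h at 37 °C, 5% CO₂, with [³H]thymidine 0.5 μCi over the last 16 h. Incorporated radioactivity counted by scintillation. Quadruplicate means used; viability checked by trypan blue. IC50 derived.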

For a further experiment, the system named is Jurkat. Description: The compound was tested in vitro for inhibition of IL-2 release stimulated with PMA/ionomycin by Jurkat cells. The note with it: Homo sapiens. It is filed as functional, cell-based. The method, boiled down: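 Jurkat cells at 2 × 10⁵/mL in RPMI-10 (10% heat-inactivated calf serum) with serial compound dilutions, stimulated with PMA 1000 ng/mL plus ionomycin 125 ng/mL, incubated overnight. IL-2 in supernatants quantified by ELISA.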

Broadly, the IC50 is the concentration that gives 50% inhibition. Read a low IC50 as greater potency. On to `C/C=C/CC(C)[C@@H](O)[C@H]1C(=O)N[C@@H](CC)C(=O)N(C)CC(=O)N(C)[C@@H](CC(C)C)C(=O)N[C@@H](C(C)C)C(=O)N(C)[C@@H](CC(C)C)C(=O)N[C@@H](Cc2ccccc2)C(=O)N[C@H](CO)C(=O)N(C)[C@@H](CC(C)C)C(=O)N(C)[C@@H](CC(C)C)C(=O)N(C)[C@@H](C(C)C)C(=O)N1C` (some centres not stated), for which the values for the half-inhibitory concentration (IC50) in the experiment filed under Mus musculus and in the experiment with Jurkat were 105 nM and 21 nM, respectively.
`C/C=C/CC(C)C(O)[C@H]1C(=O)N[C@@H](CC)C(=O)N(C)[C@H](C)C(=O)N(C)[C@@H](CC(C)C)C(=O)N[C@@H](C(C)C)C(=O)N(C)[C@@H](CC(C)C)C(=O)N[C@@H](Cc2ccccc2)C(=O)N[C@H](C)C(=O)N(C)[C@@H](CC(C)C)C(=O)N(C)[C@@H](CC(C)C)C(=O)N(C)[C@@H](C(C)C)C(=O)N1C` (some centres not stated): the IC50 in the experiment listed under Mus musculus came out at 142 nM; in the experiment with Jurkat, 62 nM.
For `C/C=C/C[C@@H](C)[C@@H](O)[C@H]1C(=O)N[C@@H](CC)C(=O)N(C)CC(=O)N(C)[C@@H](CC(C)C)C(=O)N[C@@H](C(C)C)C(=O)N(C)C(CC(C)C)C(=O)N[C@@H](C)C(=O)N[C@H](C)C(=O)N(C)C(CC(C)C)C(=O)N(C)[C@@H](CC(C)C)C(=O)N(C)C(C(C)C)C(=O)N1C` (single isomer, unassigned) [CYCLOSPORINE], the half-maximal inhibitory concentration (IC50) in the experiment on Jurkat stood at 12 nM.
As to `C/C=C/CC(C)[C@@H](O)[C@H]1C(=O)N[C@@H](CC)C(=O)N(C)CC(=O)N(C)[C@@H](CC(C)C)C(=O)N[C@@H](C(C)C)C(=O)N(C)[C@@H](CC(C)C)C(=O)N[C@@H](Cc2ccccc2)C(=O)N[C@H](C)C(=O)N(C)[C@@H](CC(C)C)C(=O)N(C)[C@@H](CC(C)C)C(=O)N(C)[C@@H](C(C)C)C(=O)N1C` (some centres not stated), the IC50 in the experiment listed under Mus musculus worked out at 248 nM; in the experiment on Jurkat, 107 nM.
